Series [1] is described as follows: (§1) In vitro neurotoxicity (Maximum Tolerated concentration[MTC]) was measured by quantification of cellular lysis after measurement of LDH activity released from damaged cells. Type of series: toxicity, cell-based. As to conditions: mouse, HT-22 cells; read-out: MTC.
Series [2] concerns HT-22. As to the kind of experiment: (§2) In vitro neurotoxicity (concentration producing 50% toxicity [TC50]) was measured by (MTT) reduction assay on murine HT-22 hippocampal cell cultures and compared to those of parent exifone,. Type of series: functional. To be noted: Mus musculus, read-out: TC50 (the source's name).
Series [3] can be described thus: (§3) In vitro neurotoxicity (concentration producing 50% toxicity [TC50]) was measured by quantification of cellular lysis after measurement of LDH activity released from damaged cells. It is filed as cell-based. As to conditions: mouse, HT-22 cells; read-out: TC50 (the source's name).
The test system of series [4] is HT-22. As to the kind of experiment: In vitro neurotoxicity (Maximum Tolerated concentration[MTC]) was measured by (MTT) reduction assay on murine HT-22 hippocampal cell cultures and compared to those of parent exifone. It is filed as functional, Mus musculus.
In series [5] the test system is HT-22. The series is described as follows: In vitro neuroprotective activity estimated through their protective effects against L-homocysteic acid(L-HCA) cytotoxicity) on murine HT-22 hippocampal cell cultures and compared to those of exifone. (MTT reduction assay). It is filed as functional, Mus musculus.
The test system of series [6] is HT-22. The series is described as follows: The concentration producing 50%protection (PC50) was obtained for lactate dehydrogenase (LDH) activity. In vitro neuroprotective activity estimated through their protective effects against L-homocysteic acid(L-HCA) cytotoxicity on murine HT-22 hip pocampal cell cultures and compared to those of exifone. It is filed as functional, Mus musculus.

Series [7] can be described thus: Ratio of MTC to PC50 after measurement of LDH activity; Safety ratio. Type of series: functional. Summed up: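 Safety index: MTC divided by PC50, both from LDH release in HT-22 cells. MTC comes from 48 h drug exposure alone; PC50 from 1 h antioxidant pretreatment followed by 48 h 2 mM L-HCA exposure. Both derived by linear regression.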
Series [8] in a line: Ratio of MTC to PC50 in MTT reduction assay; Safety ratio. It is filed as functional. The gist of the method: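 Safety index: MTC divided by PC50, both from MTT reduction in HT-22 cells. MTC comes from 48 h drug exposure alone; PC50 from protection against 48 h 2 mM L-HCA after 1 h pretreatment. Both estimated by linear regression.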
The subject of series [9] is HT-22. The series is described as follows: In vitro neurotoxicity (concentration producing 50% toxicity [TC50]) was measured by (MTT) reduction assay on murine HT-22 hippocampal cell cultures and compared to those of parent exifone. It is filed as functional. To be noted: Mus musculus, read-out: TC50 (the source's name).
Series [10] deals with HT-22. The series is described as follows: In vitro neuroprotective activity estimated through their protective effects against L-homocysteic acid(L-HCA) cytotoxicity) on murine HT-22 hippocampal cell cultures and compared to those of exifone(MTT reduction assay). It is filed as functional, Mus musculus.
For series [11], the system named is HT-22. As to the kind of experiment: The concentration producing 50%protection (PC50) was measured by lactate dehydrogenase (LDH) activity. In vitro neuroprotective activity estimated through their protective effects against L-homocysteic acid(L-HCA) cytotoxicity on murine HT-22 hippocampal cell cultures and compared to those of exifone. It is filed as functional, Mus musculus.

In series [12] the test system is HT-22. As to the kind of experiment: In vitro neuroprotective activity estimated through their protective effects against L-homocysteic acid(L-HCA) cytotoxicity) on murine HT-22 hippocampal cell cultures and compared to those of exifone (MTT reduction assay). It is filed as functional, Mus musculus.
Series [13] can be described thus: as §2. It is filed as cell-based. To be noted: mouse, HT-22 hippocampal cells; read-out: TC50 (the source's name).
Series [14] deals with HT-22. Described as §3. It is filed as functional. To be noted: Mus musculus, read-out: TC50 (the source's name).
Series [15] relates to HT-22. The description is as §1. Type of series: functional, Mus musculus.

Where only a bound is given, the exact number is not on record here.

With `O=C(c1ccccc1)c1ccc(NC(CO)CO)c2c1NC(CO)CO2` (stereo not drawn), in series [1], the MNTC is more than 250 µM.
Same read-out and setting: the result for `CC1(C)COc2c(NCCO)ccc(C(=O)c3ccccc3)c2N1` reads 100 µM; that for `O=C(c1ccccc1)c1ccc(NCc2ccccc2)c2c1NC(c1ccccc1)(c1ccccc1)CO2`, more than 250 µM.
On to `O=C(C1=CC=C(O)C2(O)OCC3(CCCC3)N=C12)c1ccccc1` (stereo not drawn), for which the CC50 with HT-22 [2] was 109 µM; in series [3], more than 250 µM. In the series with HT-22 [4], the MTC stood at 50 µM. The MNTC in series [1] is 50 µM. Besides, the PC50 with HT-22 [5] is 47.4 µM; in the series with HT-22 [6] it was 40.9 µM. Also, the Ratio in series [7] worked out at 1.2; in [8], 1.1.
As to `CC1(C)COc2c(NCc3ccccc3)ccc(C(=O)c3ccccc3)c2N1`, in series [1], the MNTC is more than 250 µM.
As to `O=C(c1ccccc1)c1ccc(O)c2c1NC(CO)CO2` (stereo not drawn), the MNTC in series [1] was determined as 10 µM.
Still for that read-out and setting: next, `CC1(CO)COc2c(NC(CO)CO)ccc(C(=O)c3ccccc3)c2N1` (stereo not drawn): more than 250 µM; `CC(C)(C)C1COc2c(O)ccc(C(=O)c3ccccc3)c2N1` (stereo not drawn): 5 µM.
For `O=C(c1ccccc1)c1ccc(NCCO)c2c1NC(CO)(CO)CO2`, the MNTC in series [1] is more than 250 µM.
On the same count and under the same terms, the result for `CC(C)CCNc1ccc(C(=O)c2ccccc2)c2c1OCC(C)(C)N2` reads 10 µM.
As to `CC(C)(C)C1COc2c(NCCc3ccccc3)ccc(C(=O)c3ccccc3)c2N1` (stereo not drawn), the CC50 (in series [3]; in the series on HT-22 [9]) was more than 250 µM throughout. For the same compound, in the series with HT-22 [4], the MTC is 100 µM. The MNTC in [1] worked out at 250 µM. In addition, the PC50 with HT-22 [10] was 8.8 µM; with HT-22 [6] it was 8.9 µM. Further, the Ratio was 28 in series [7] and 11 in series [8].
As for `CC(C)CNc1ccc(C(=O)c2ccccc2)c2c1OCC1(CCCC1)N2`, the CC50 (in series [3]; with HT-22 [9]) was more than 250 µM throughout. Also, the MTC with HT-22 [4] was determined as 10 µM. The MNTC in series [1] was more than 250 µM. For the same compound, the PC50 with HT-22 [10] and with HT-22 [11] was more than 10 µM each time. The Ratio in series [7] and in series [8] was less than 1 each time.
`CC1(C)COc2c(NC(CO)CO)ccc(C(=O)c3ccccc3)c2N1`: in series [1], the MNTC was more than 250 µM.
With `O=C(c1ccccc1)c1ccc(O)c2c1NC1(CCCC1)CO2`, the results for the CC50 (in series [3]; in the series with HT-22 [9]) were 36.4 µM and 37.5 µM, respectively. Also, in the series on HT-22 [4], the MTC came to 25 µM. Besides, the MNTC in [1] stood at 25 µM. For the same compound, the PC50 is 25 µM in the series on HT-22 [12] and 18.4 µM in the series with HT-22 [11]. The values for the Ratio in [7] and in [8] were 1.4 and 1, respectively.
Take `CC(C)CCNc1ccc(C(=O)c2ccccc2)c2c1OCC(c1ccccc1)(c1ccccc1)N2`: in series [1], the MNTC was more than 250 µM.
Still for that read-out and setting: the result for `O=C(C1=CC=C(O)C2(O)OCC(CO)N=C12)c1ccccc1` (stereo not drawn) reads 25 µM.
On the same count and under the same terms, the result for `CC(C)CCNc1ccc(C(=O)c2ccccc2)c2c1OCC(C(C)(C)C)N2` (stereo not drawn) reads 10 µM.
Regarding `O=C(c1ccccc1)c1ccc(NCc2ccccc2)c2c1NC1(CCCC1)CO2`, the CC50 (in [3]; in the series on HT-22 [9]) was more than 250 µM each time. Moreover, in the series on HT-22 [4], the MTC is more than 250 µM. In series [1], the MNTC was more than 250 µM. The PC50 was 6.9 µM in the series with HT-22 [10] and 7.1 µM in the series with HT-22 [11]. Also, the Ratio in [7] and in [8] was more than 36 each time.
As to `CC(C)(C)C1COC2(O)C(O)=CC=C(C(=O)c3ccccc3)C2=N1` (stereo not drawn), the values for the CC50 (in [13]; in the series on HT-22 [14]) were 17.6 µM and 38.1 µM, respectively. Also, the MTC in the series on HT-22 [4] and in the series with HT-22 [15] was 10 µM throughout. The PC50 is 6.5 µM in the series with HT-22 [5] and 5.8 µM with HT-22 [6]. Moreover, the Ratio in series [7] came to 1.7; in [8] it was 1.5.
As to `CC1(CO)COc2c(NCCO)ccc(C(=O)c3ccccc3)c2N1` (stereo not drawn), the MNTC in series [1] was more than 250 µM.
Take `CC(C)(C)C1COc2c(NCc3ccccc3)ccc(C(=O)c3ccccc3)c2N1` (stereo not drawn): the MNTC in series [1] was more than 250 µM.

The record behind these values is ChEMBL document CHEMBL1132493, “Synthesis and in vitro evaluation of new 8-amino-1,4-benzoxazine derivatives as neuroprotective antioxidants” (J Med Chem, 1999).
